# ChEMBL document CHEMBL3112573, “Design, synthesis and evaluation of acridine and fused-quinoline derivatives as potential anti-tuberculosis agents” (Eur J Med Chem, 2014)
# Active and inactive are the calls of the source. The calls are words filed in the database; no cut-off is given here.
# Assays:
# [1] = tested on: Mycobacterium tuberculosis; assay: Antimicrobial activity against Mycobacterium tuberculosis H37Rv after 7 days by BacTiter-Glo assay; assay type: functional, organism-based; settings: 168 h
# How it was run: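 H37Rv in 384-well format, 10-point dose response, compounds serially diluted 1:2 from 100 thru 0.195 (top of range); DMSO carrier as 100% growth control, high amikacin as background, lower amikacin (MIC-approximating) control. After 7 days, equilibrated to room temperature, BacTiter-Glo added, 20 min at room temperature, luminescence (ATP) read.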
# [2] = tested on: Mycobacterium tuberculosis; assay: Antimicrobial activity against Mycobacterium tuberculosis H37Rv SRI 1345 infected in mouse J774 cells assessed as intracellular growth inhibition at MIC after 7 days relative to control; assay type: functional
# How it was run: (§1)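 Murine J774 cells in RPMI 1640 + L-glutamine/FBS, 37 °C, 5% CO2; seeded 2.0 × 10^5 per well in 10% FBS, overnight, then 1% FBS to halt division. After 24 h infected with H37Rv at MOI 5 for 4 h, washed; drug at three concentrations (mid bracketing primary-screen MIC, ten-fold below and above) for 7 days. SDS lysis, DNase, plating on 7H10 for CFU; log reduction day 0 to day 7; duplicates, rifampin control.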
# [3] = tested on: Mycobacterium tuberculosis; assay: Antimicrobial activity against Mycobacterium tuberculosis H37Rv SRI 1345 infected in mouse J774 cells assessed as intracellular growth inhibition at 10-fold above MIC after 7 days relative to control; assay type: functional; how it was run: as §1
# [4] = Cytotoxicity against mouse J774 cells assessed as cell viability at 10-fold below MIC relative to control; assay type: cell-based; settings: read-out: Activity
# How it was run: (§2)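 Uninfected J774 macrophages run in parallel to the infection assay (RPMI 1640, 1% FBS, 37 °C, 5% CO2), exposed to the same three concentrations (mid bracketing primary-screen MIC, ten-fold below and above); MTT proliferation read-out reported as percent viability.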
# [5] = tested on: Mycobacterium tuberculosis; assay: Antimicrobial activity against Mycobacterium tuberculosis H37Rv SRI 1345 infected in mouse J774 cells assessed as intracellular growth inhibition at 10-fold below MIC after 7 days relative to control; assay type: functional; how it was run: as §1
# [6] = tested on: Mycobacterium tuberculosis; assay: Antimicrobial activity against Mycobacterium tuberculosis H37Rv SRI 1345 incubated for 7 days under aerobic condition by low-oxygen recovery assay; assay type: functional, organism-based
# [7] = Cytotoxicity against mouse J774 cells assessed as cell viability at 10-fold above MIC relative to control; assay type: cell-based; settings: read-out: Activity; how it was run: as §2
# [8] = tested on: Mycobacterium tuberculosis; assay: Bactericidal activity against Mycobacterium tuberculosis H37Rv SRI 1345 after 18 to 24 hrs; assay type: functional; settings: for MBC: Mycobacterium tuberculosis, H37Rv SRI 1345, read-out: MBC99.9
# How it was run: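 Following MIC testing, diluted aliquots from wells lacking macroscopic growth plated on Middlebrook 7H10 agar, 16–21 days at 37 °C, colonies counted. MBC = lowest concentration giving 99.9% kill over the MIC period (18–24 h); >40 colonies taken as rejection value; uncountable plates reported TNTC.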
# [9] = tested on: Mycobacterium tuberculosis; assay: Antimicrobial activity against Mycobacterium tuberculosis H37Rv SRI 1345 assessed as growth inhibition at MIC after 7 days by broth microdilution assay relative to control; assay type: functional
# How it was run: (§3)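 Broth microdilution per CLSI in Middlebrook 7H9 + OADC; ten two-fold dilutions; inoculum targeted 1.0 × 10^6 CFU/mL M. tuberculosis; 37 °C, ~90% humidity, 7 days. Wells scored visually for turbidity, partial or complete clearing; MIC = lowest concentration visually inhibiting growth; percent inhibition at the MIC also recorded. Duplicates; rifampin or isoniazid positive control, medium-only and organism-only controls.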
# [10] = Cytotoxicity against mouse J774 cells assessed as cell viability at MIC relative to control; assay type: cell-based; settings: read-out: Activity; how it was run: as §2
# [11] = tested on: Mycobacterium tuberculosis; assay: Antimicrobial activity against Mycobacterium tuberculosis H37Rv SRI 1345 incubated for 7 days under anaerobic condition followed by exposure to gaseous condition measured after 7 days by low-oxygen recovery assay; assay type: functional, organism-based
# How it was run: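 Microplates set up as for MIC testing, then held anaerobically (automated jar gassing) 7 days at 37 °C, moved to ambient air with 5% CO2 for 7 days; wells scored visually for turbidity/clearing. Result = lowest concentration visually inhibiting growth. Duplicates with sterility, growth and rifampin or isoniazid controls.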
# [12] = tested on: Mycobacterium tuberculosis; assay: Antimicrobial activity against Mycobacterium tuberculosis H37Rv SRI 1345 assessed as growth inhibition after 7 days by broth microdilution assay; assay type: functional; settings: H37Rv SRI 1345, 168 h; how it was run: as §3
smiles,measurement,setting,value
O=[N+]([O-])c1ccc2nc3c(c(-c4ccccc4)c2c1)Cc1ccccc1-3,IC50,[1],> 100 µM
same,IC90,[1],> 100 µM
Clc1ccc2nc3c(c(-c4ccccc4)c2c1)CCC3,fold change (FC),[2],1.82
same,fold change (FC),[3],3.12
same,viability,[4],86%
same,fold change (FC),[5],1
same,Activity,[6],Active
same,viability,[7],< 10%
same,CFU,[8],0
same,MBC,[8],50 µg/mL
same,growth inhibition (GI),[9],88%
same,IC50,[1],73.4 µM
same,IC90,[1],> 100 µM
same,viability,[10],79%
same,Activity,[11],Active
same,MIC,[12],12.5 µg/mL
NNC(=O)c1ccncc1 [ISONIAZID],IC50,[1],0.18 µM
same,IC90,[1],0.29 µM
CC1(C)CC(=O)c2c(nc3ccc(Cl)cc3c2-c2ccccc2)C1,IC50,[1],> 100 µM
same,IC90,[1],> 100 µM
CO[C@H]1/C=C/O[C@@]2(C)Oc3c(C)c(O)c4c(O)c(c(/C=N/N5CCN(C)CC5)c(O)c4c3C2=O)NC(=O)/C(C)=C\C=C\[C@H](C)[C@H](O)[C@@H](C)[C@@H](O)[C@@H](C)[C@H](OC(C)=O)[C@@H]1C [RIFAMPIN],fold change (FC),[2],1.83
same,fold change (FC),[3],1.85
same,viability,[4],82%
same,fold change (FC),[5],0.46
same,viability,[7],78%
same,CFU,[8],39
same,MBC,[8],1.56 µg/mL
same,growth inhibition (GI),[9],65%
same,IC50,[1],0.02 µM
same,IC90,[1],0.02 µM
same,viability,[10],86%
same,MIC,[12],0.049 µg/mL
Clc1ccc2nc3c(c(-c4ccccc4)c2c1)CCCC3,IC50,[1],> 100 µM
same,IC90,[1],> 100 µM
CC[C@@H](CO)NCCN[C@@H](CC)CO [ETHAMBUTOL],IC50,[1],< 1.56 µM
same,IC90,[1],32.8 µM
CC1(C)CC(=O)c2c(nc3ccc([N+](=O)[O-])cc3c2-c2ccccc2)C1,IC50,[1],> 100 µM
same,IC90,[1],> 100 µM
Clc1ccc2nc3c(c(-c4ccccc4)c2c1)CCCCC3,IC50,[1],> 100 µM
same,IC90,[1],> 100 µM
NCC[C@H](O)C(=O)N[C@@H]1C[C@H](N)[C@@H](O[C@H]2O[C@H](CN)[C@@H](O)[C@H](O)[C@H]2O)[C@H](O)[C@H]1O[C@H]1O[C@H](CO)[C@@H](O)[C@H](N)[C@H]1O [AMIKACIN],IC50,[1],0.07 µM
same,IC90,[1],0.08 µM
O=[N+]([O-])c1ccc2nc3c(c(-c4ccccc4)c2c1)CCCC3,fold change (FC),[2],1.25
same,fold change (FC),[3],1.72
same,viability,[4],67%
same,fold change (FC),[5],1.8
same,Activity,[6],Active
same,viability,[7],25%
same,growth inhibition (GI),[9],52%
same,IC50,[1],44.4 µM
same,IC90,[1],> 100 µM
same,viability,[10],63%
same,Activity,[11],Active
same,MIC,[12],12.5 µg/mL
Clc1ccc2nc3c(c(-c4ccccc4)c2c1)Cc1ccccc1-3,IC50,[1],> 100 µM
same,IC90,[1],> 100 µM
O=[N+]([O-])c1ccc2nc3c(c(-c4ccccc4)c2c1)CCCCC3,fold change (FC),[2],1.19
same,fold change (FC),[3],1.41
same,viability,[4],82%
same,fold change (FC),[5],1.24
same,Activity,[6],Active
same,viability,[7],< 10%
same,growth inhibition (GI),[9],76%
same,IC50,[1],61.9 µM
same,IC90,[1],95.4 µM
same,viability,[10],79%
same,Activity,[11],Active
same,MIC,[12],75 µg/mL
O=C1c2ccccc2-c2nc3ccc([N+](=O)[O-])cc3c(-c3ccccc3)c21,IC50,[1],> 100 µM
same,IC90,[1],> 100 µM
O=C1c2ccccc2-c2nc3ccc(Cl)cc3c(-c3ccccc3)c21,IC50,[1],> 100 µM
same,IC90,[1],> 100 µM
Clc1ccc2nc3c(c(-c4ccccc4)c2c1)-c1ccccc1C3,IC50,[1],> 100 µM
same,IC90,[1],> 100 µM
CCc1nc(N)nc(N)c1-c1ccc(Cl)cc1 [PYRIMETHAMINE],IC50,[1],5 µM
same,IC90,[1],5 µM
N[C@@H]1CONC1=O [CYCLOSERINE],IC50,[1],12.5 µM
same,IC90,[1],13.5 µM
